# Calls of active or inactive are those of the source. No cut-off for these calls is given here.
# What was measured:
# [1] = system: Mycobacterium tuberculosis; assay: Antimycobacterial activity against wild-type Mycobacterium tuberculosis H37Rv ATCC 27294 after 16 to 18 days by BACTEC 7H12B microdilution method; assay type: functional
# [2] = target: DNA gyrase subunit A/DNA gyrase subunit B (Mycobacterium tuberculosis (strain ATCC 25618 / H37Rv), UniProt P9WG45+P9WG47); assay: Inhibition of Mycobacterium tuberculosis H37Rv DNA gyrase holoenzyme-mediated supercoiling of pBR322 DNA after 90 mins by agarose gel electrophoresis
# Sequence of DNA gyrase subunit A/DNA gyrase subunit B (P9WG45 whole entry): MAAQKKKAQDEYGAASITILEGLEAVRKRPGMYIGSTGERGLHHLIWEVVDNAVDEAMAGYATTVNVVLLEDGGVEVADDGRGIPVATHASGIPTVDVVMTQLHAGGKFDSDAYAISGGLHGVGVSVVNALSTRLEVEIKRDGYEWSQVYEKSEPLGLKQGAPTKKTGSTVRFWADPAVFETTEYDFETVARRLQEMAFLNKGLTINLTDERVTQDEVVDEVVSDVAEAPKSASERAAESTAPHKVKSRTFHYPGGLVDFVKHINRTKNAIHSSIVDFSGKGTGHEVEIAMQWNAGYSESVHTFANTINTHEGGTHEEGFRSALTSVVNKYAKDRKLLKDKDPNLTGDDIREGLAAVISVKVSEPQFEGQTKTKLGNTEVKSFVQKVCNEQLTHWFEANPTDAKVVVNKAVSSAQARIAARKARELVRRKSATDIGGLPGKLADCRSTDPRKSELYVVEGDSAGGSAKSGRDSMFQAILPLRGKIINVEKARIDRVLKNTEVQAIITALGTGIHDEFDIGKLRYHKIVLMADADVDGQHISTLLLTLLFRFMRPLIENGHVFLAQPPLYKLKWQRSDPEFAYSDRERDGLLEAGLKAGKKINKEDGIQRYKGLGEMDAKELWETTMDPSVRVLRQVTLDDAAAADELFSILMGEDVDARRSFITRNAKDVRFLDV
# Sequence of DNA gyrase subunit A/DNA gyrase subunit B (P9WG47 whole entry): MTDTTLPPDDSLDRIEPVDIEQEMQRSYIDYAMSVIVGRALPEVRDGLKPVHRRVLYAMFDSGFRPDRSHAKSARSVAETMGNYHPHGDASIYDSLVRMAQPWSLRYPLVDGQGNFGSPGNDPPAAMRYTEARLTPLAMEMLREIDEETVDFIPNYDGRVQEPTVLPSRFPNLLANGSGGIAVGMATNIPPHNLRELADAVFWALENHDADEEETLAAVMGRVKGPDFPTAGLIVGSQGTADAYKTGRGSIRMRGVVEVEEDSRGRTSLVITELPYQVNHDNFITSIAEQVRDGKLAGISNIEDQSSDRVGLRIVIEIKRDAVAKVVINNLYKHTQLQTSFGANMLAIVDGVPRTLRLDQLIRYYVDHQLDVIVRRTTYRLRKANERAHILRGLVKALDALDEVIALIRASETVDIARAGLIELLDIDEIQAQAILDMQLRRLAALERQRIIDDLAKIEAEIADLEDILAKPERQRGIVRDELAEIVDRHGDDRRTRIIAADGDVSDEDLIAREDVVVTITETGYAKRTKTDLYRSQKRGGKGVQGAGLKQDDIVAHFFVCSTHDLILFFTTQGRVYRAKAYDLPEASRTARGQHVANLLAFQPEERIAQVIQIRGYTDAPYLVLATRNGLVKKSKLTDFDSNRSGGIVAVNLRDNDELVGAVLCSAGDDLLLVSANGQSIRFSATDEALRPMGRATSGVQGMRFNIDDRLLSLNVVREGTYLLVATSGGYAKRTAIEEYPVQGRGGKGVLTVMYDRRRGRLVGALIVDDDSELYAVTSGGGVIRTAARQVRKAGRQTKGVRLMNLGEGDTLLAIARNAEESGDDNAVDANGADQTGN
# DNA gyrase subunit B = DNA gyrase subunit B (Mycobacterium smegmatis, UniProt P0C559); assay: Inhibition of Mycobacterium smegmatis DNA gyrase-B ATPase activity; parameters: species or system Mycolicibacterium smegmatis
# Sequence of DNA gyrase subunit B (P0C559 whole entry): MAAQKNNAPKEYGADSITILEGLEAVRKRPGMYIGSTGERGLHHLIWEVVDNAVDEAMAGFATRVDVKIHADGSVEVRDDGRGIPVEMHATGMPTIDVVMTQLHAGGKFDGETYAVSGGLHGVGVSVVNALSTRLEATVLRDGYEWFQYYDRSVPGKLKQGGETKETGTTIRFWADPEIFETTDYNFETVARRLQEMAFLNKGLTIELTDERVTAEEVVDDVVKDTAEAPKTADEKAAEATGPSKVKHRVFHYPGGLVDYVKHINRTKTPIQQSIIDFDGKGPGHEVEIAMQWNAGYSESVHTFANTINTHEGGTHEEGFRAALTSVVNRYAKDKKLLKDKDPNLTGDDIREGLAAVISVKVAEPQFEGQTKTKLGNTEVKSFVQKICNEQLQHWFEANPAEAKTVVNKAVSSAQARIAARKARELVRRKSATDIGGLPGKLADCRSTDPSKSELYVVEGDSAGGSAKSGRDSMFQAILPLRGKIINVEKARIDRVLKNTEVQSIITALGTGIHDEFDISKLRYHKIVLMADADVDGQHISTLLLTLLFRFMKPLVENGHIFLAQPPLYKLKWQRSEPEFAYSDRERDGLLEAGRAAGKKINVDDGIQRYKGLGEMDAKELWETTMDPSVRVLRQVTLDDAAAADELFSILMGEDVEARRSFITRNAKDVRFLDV
# [3] = Octanol-sodium phosphate buffer partition coefficient, log D of the compound at 10 mM at pH 7.4 by shake-flask method; assay type: physicochemical
# [4] = Apparent permeability from apical to basolateral side in human Caco2 cells; assay type: ADME, cell-based; settings: Caco-2
# [5] = Apparent permeability from basolateral to apical side in human Caco2 cells; assay type: ADME, cell-based; settings: Caco-2
# [6] = Clearance in rat at 40 mg/kg, po and 5 mg/kg, iv by LC-MS/MS analysis; assay type: ADME, organism-based; settings: in vivo
# Outline: (§1)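 Rats were dosed with the 5% dextrose (pH 4−5) formulation, 5 mg/kg iv and 40 mg/kg po. Plasma was precipitated with acetonitrile and analysed by LC−MS/MS with a carbamazepine internal standard. Parameters were derived by noncompartmental analysis.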
# [7] = Oral bioavailability in rat at 40 mg/kg by LC-MS/MS analysis; assay type: ADME, organism-based; settings: in vivo; outline: as §1
# [8] = system: Mycobacterium tuberculosis; assay: Antimycobacterial activity against Mycobacterium tuberculosis infected in aminobenzotriazole-pretreated BALB/c mouse acute tuberculosis model assessed as reduction in bacterial burden at 80 to 160 mg/kg, po bid for 20 days; assay type: functional, organism-based
# Outline: (§2)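 Aerosol-infected BALB/c mice in BSL3, three per group. Treatment began 3 days (acute) or 4 weeks (chronic) after infection. ABT 100 mg/kg po in water was given 2 h before oral gavage of compound in 5% dextrose (pH 4−5 with acetic acid), 10 mL/kg, twice daily at 8 h intervals. Courses were 20 days (7 days/week) or 8 weeks (6 days/week). Lung homogenates were plated on 7H11 for cfu.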
# [9] = Fraction unbound in aminobenzotriazole-pretreated BALB/c mouse plasma infected with Mycobacterium tuberculosis by LC-MS/MS analysis; assay type: ADME, cell-free
# [10] = Ratio of fAUC in aminobenzotriazole-pretreated Mycobacterium tuberculosis infected BALB/c mouse at 80 mg/kg, po to MIC for wild-type Mycobacterium tuberculosis H37Rv ATCC 27294
# Outline: (§3)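 PK was measured in infected, ABT-pretreated mice during efficacy dosing (oral, 5% dextrose pH 4−5) on day 18 or 19. Saphenous blood was taken at 5, 15 and 30 min and 1, 2, 4 and 6 h. Plasma was precipitated with acetonitrile and analysed by LC−MS/MS. AUC came from noncompartmental analysis; free AUC/MIC and %free T>MIC used the unbound fraction and MIC.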
# Mus musculus [11] = assay: fT>MIC in BALB/c mouse infected with Mycobacterium tuberculosis at 80 mg/kg, po; outline: as §3
# [12] = system: Mycobacterium tuberculosis; assay: Bactericidal activity against Mycobacterium tuberculosis H37Rv after 10 days by time kill assay; assay type: functional, organism-based
# Outline: (§4)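 Time-kill in 7H9 broth with 0.2% glycerol, 0.05% Tween 80 and 10% ADC. Serial 2-fold dilutions were added to ~3 × 10^7 cfu/mL H37Rv at 37 °C. Aliquots were plated on 7H11 at days 0, 3, 7 and 10, and plates were incubated up to 28 days at 37 °C, 5% CO2, humidified. Results are given as log10 cfu per concentration.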
# [13] = system: Mycobacterium tuberculosis; assay: Bactericidal activity against Mycobacterium tuberculosis H37Rv at 0.01 to 2 ug/ml by time kill assay; assay type: functional, organism-based; settings: TDE = time-dependent effect; outline: as §4
# [14] = system: Mycobacterium tuberculosis; assay: Bactericidal activity against Mycobacterium tuberculosis H37Rv assessed as reduction in log10CFU at 0.01 to 2 ug/ml after 10 days by time kill assay; assay type: functional; outline: as §4
# [15] = target: Voltage-gated inwardly rectifying potassium channel KCNH2 (Homo sapiens, UniProt Q12809); assay: Inhibition of human ERG by patch clamp electrophysiological analysis
# Sequence of Voltage-gated inwardly rectifying potassium channel KCNH2 (Q12809 whole entry): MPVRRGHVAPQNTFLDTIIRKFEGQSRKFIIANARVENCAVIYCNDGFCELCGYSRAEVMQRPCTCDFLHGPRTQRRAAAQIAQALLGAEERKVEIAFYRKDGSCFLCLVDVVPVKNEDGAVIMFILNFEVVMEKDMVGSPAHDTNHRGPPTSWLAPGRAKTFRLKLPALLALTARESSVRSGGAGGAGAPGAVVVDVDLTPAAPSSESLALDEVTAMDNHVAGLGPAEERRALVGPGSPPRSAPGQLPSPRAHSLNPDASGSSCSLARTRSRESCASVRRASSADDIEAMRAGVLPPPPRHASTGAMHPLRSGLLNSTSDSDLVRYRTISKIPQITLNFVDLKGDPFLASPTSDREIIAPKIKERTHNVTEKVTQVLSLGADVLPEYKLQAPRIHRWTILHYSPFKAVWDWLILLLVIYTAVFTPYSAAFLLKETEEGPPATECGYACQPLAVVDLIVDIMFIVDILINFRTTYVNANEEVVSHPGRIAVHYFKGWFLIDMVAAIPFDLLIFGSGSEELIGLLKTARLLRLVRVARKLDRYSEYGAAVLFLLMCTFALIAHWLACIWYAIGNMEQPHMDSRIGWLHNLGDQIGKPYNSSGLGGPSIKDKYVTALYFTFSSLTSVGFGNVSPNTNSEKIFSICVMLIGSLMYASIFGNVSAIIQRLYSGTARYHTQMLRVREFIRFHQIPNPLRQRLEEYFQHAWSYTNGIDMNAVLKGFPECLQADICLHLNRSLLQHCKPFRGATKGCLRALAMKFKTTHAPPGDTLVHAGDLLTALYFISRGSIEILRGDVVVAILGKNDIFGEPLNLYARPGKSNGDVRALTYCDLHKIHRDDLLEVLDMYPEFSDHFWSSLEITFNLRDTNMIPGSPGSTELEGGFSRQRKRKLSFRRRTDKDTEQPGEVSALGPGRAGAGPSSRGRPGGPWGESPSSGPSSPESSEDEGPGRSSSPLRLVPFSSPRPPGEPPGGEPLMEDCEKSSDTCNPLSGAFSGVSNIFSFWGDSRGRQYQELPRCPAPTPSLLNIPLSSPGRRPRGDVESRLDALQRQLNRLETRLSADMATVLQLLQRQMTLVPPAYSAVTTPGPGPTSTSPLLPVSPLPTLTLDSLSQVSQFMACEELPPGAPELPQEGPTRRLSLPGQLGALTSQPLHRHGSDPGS
# [16] = system: Mycobacterium tuberculosis; assay: Antimycobacterial activity against Mycobacterium tuberculosis clinical isolates after 2 to 4 weeks by BACTEC 460 radiometric assay; assay type: functional
# [17] = system: Mycobacterium tuberculosis; assay: Antimycobacterial activity against Mycobacterium tuberculosis infected in aminobenzotriazole-pretreated BALB/c mouse acute tuberculosis model assessed as reduction in bacterial burden at 20 mg/kg, po bid for 20 days; assay type: functional, organism-based; parameters: dose 20 mg/kg; outline: as §2
# [18] = system: Mycobacterium tuberculosis; assay: Bactericidal activity against Mycobacterium tuberculosis infected in human THP1 cells at 1 ug/ml for 7 days; assay type: functional, THP-1
# Outline: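 Adherent THP-1 macrophages infected with Mtb were exposed to compound at 1 μg/mL for 7 days at 37 °C. Kill was expressed as log reduction versus the untreated control.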
# [19] = system: Mycobacterium tuberculosis; assay: Antimycobacterial activity against Mycobacterium tuberculosis infected in aminobenzotriazole-pretreated BALB/c mouse chronic tuberculosis model assessed as reduction in log10CFU at 40 to 80 mg/kg, po bid for 20 days; assay type: functional; settings: dose mg/kg 40-80; outline: as §2
# [20] = system: Mycobacterium tuberculosis; assay: Antimycobacterial activity against Mycobacterium tuberculosis infected in aminobenzotriazole-pretreated BALB/c mouse chronic tuberculosis model assessed as reduction in log10CFU at 40 to 80 mg/kg, po bid for 8 weeks; assay type: functional, organism-based; outline: as §2
# [21] = Ratio of fAUC in aminobenzotriazole-pretreated Mycobacterium tuberculosis infected BALB/c mouse at 20 mg/kg, po to MIC for wild-type Mycobacterium tuberculosis H37Rv ATCC 27294; outline: as §3
# Mus musculus [22] = assay: fT>MIC in BALB/c mouse infected with Mycobacterium tuberculosis at 20 mg/kg, po; outline: as §3
SMILES,MIC [1] [µg/mL],IC50 [2] [µM],logD at 10000 µM [3],Papp A→B [4] [×10⁻⁶ cm/s],Papp B→A [5] [×10⁻⁶ cm/s],IC50 [15] [µM],other results
N#Cc1ccc2ccc(=O)n(CCN3CCC(NCc4cc5c(cn4)OCCO5)CC3)c2c1,2,1.05,0.7,1.9,38.3,,IC50 (DNA gyrase subunit B): > 100 µM
Cc1ncc(CN[C@@H]2CCN(CCn3c(=O)ccc4ccc(C#N)cc43)C[C@@H]2F)cc1C#N,0.25,,1.29,14.5,13,,
NNC(=O)c1ccncc1 [ISONIAZID],0.06,,,,,,
COc1cnc2ccc(=O)n(CCN3CC[C@@H](NCc4cnc(C)c(C#N)c4)[C@@H](OC)C3)c2c1,0.06,,0.99,11.7,9.9,,clearance [6]: 54 mL/min/kg; bioavailability [7]: 73%
O=C1COc2ccc(CN[C@H]3CCN(CCn4c(=O)ccc5ncc(F)cc54)C[C@H]3F)nc2N1,0.13,0.24,0.47,8.1,12.3,,Activity [8]: Active; fraction unbound [9]: 0.44; fAUC/MIC [10]: 175; fT>MIC (Mus musculus [11]): 58%; clearance [6]: 63 mL/min/kg; bioavailability [7]: > 100%; Activity [12]: Dose-dependent effect; Activity [13]: tde; log10cfu [14]: >3
COc1cnc2ncc(=O)n(CCN3CCC(NCc4cnc(C)c(C#N)c4)CC3)c2c1,0.13,,0.38,,,> 100,
Cc1ncc(CNC2CCN(CCn3c(=O)ccc4c3ccc(=O)n4C)CC2)cc1C#N,> 32,,-0.6,,,33,
COc1ccc2ccc(=O)n(CCN3CCC(NCc4ccc5c(n4)NC(=O)CO5)CC3)c2n1,0.25,0.15,0.8,1.1,25,21,IC50 (DNA gyrase subunit B): > 100 µM
N#Cc1ccc2ccc(=O)n(CCN3CCC(NCc4ccc5c(n4)NC(=O)CO5)CC3)c2c1,0.13,0.11,0.4,2,12.6,,MIC90 [16]: < 0.5 µg/mL; Activity [17]: Active; IC50 (DNA gyrase subunit B): > 100 µM; clearance [6]: 187 mL/min/kg; bioavailability [7]: 11%
COc1cnc2ccc(=O)n(CCN3CCC(NC(=O)c4cnc(C)c(C#N)c4)CC3)c2c1,0.13,,1.4,4.2,13,74,
COc1cnc2ccc(=O)n(CCN3CC[C@@H](NCc4ccc5c(n4)NC(=O)CO5)[C@@H](OC)C3)c2c1,0.13,,0.4,,,> 100,
Cc1nc(CNC2CCN(CCn3c(=O)ccc4ccc(C#N)cc43)CC2)ccc1C#N,> 16,> 100,1.1,17.1,9.1,5.3,IC50 (DNA gyrase subunit B): > 100 µM
COc1c(N2C[C@@H]3CCCN[C@@H]3C2)c(F)cc2c(=O)c(C(=O)O)cn(C3CC3)c12 [MOXIFLOXACIN],0.06,,,,,,LCK [18]: 2.3
Cc1ncc(CN[C@@H]2CCN(CCn3c(=O)ccc4ncc(F)cc43)C[C@@H]2F)cc1C#N,0.25,,0.92,17.7,15.4,,clearance [6]: 30 mL/min/kg; bioavailability [7]: > 100%
COc1ccc2ncc(=O)n(CCN3CCC(NCc4cnc(C)c(C#N)c4)CC3)c2n1,0.13,,1.65,,,13,
COc1cnc2ccc(=O)n(CCN3CCC(NCc4cnc(OC)c(C#N)c4)CC3)c2c1,0.06,,1.2,13,9,12,
CO[C@H]1/C=C/O[C@@]2(C)Oc3c(C)c(O)c4c(O)c(c(/C=N/N5CCN(C)CC5)c(O)c4c3C2=O)NC(=O)/C(C)=C\C=C\[C@H](C)[C@H](O)[C@@H](C)[C@@H](O)[C@@H](C)[C@H](OC(C)=O)[C@@H]1C [RIFAMPIN],0.015,,,,,,
COc1ccc2c(ccc(=O)n2CCN2CCC(NCc3cnc(C)c(C#N)c3)CC2)n1,4,,,,,10,
CC1COc2c(N3CCN(C)CC3)c(F)cc3c(=O)c(C(=O)O)cn1c23 (centres undefined) [OFLOXACIN],0.5,,,,,,MIC90 [16]: > 8 µg/mL
COc1cnc2ccc(=O)n(CCN3CC[C@@H](NCc4cnc(C)c(C#N)c4)[C@@H](F)C3)c2c1,0.06,0.25,1.29,13.6,7.4,90,clearance [6]: 42 mL/min/kg; bioavailability [7]: 52%; LCK [18]: 1.3
Cc1ncc(CNC2CCN(CCn3c(=O)ccc4ccc(C#N)cc43)CC2)cc1C#N,0.06,0.25,1.3,13.6,7.4,26,log10cfu [19]: 0.5; Activity [20]: Active; fraction unbound [9]: 0.43; fAUC/MIC [21]: 159; fT>MIC (Mus musculus [22]): 58%; IC50 (DNA gyrase subunit B): > 100 µM; clearance [6]: 41 mL/min/kg; bioavailability [7]: > 100%
O=C(O)c1cn(C2CC2)c2cc(N3CCNCC3)c(F)cc2c1=O [CIPROFLOXACIN],0.25,,,,,,
COc1cnc2ccc(=O)n(CCN3CCC(NCc4cnc(C)c(C#N)n4)CC3)c2c1,0.5,,0.89,,,69,
COc1cnc2ccc(=O)n(CCN3CC[C@@H](NCc4ccc5c(n4)NC(=O)CO5)[C@@H](F)C3)c2c1,0.03,,0.64,4.1,10.8,,
COc1cc(C#N)c2ccc(=O)n(CCN3CCC(NCc4cnc(C)c(C#N)c4)CC3)c2c1,0.01,0.065,1.86,10,4.7,2.5,clearance [6]: 10 mL/min/kg; bioavailability [7]: 59%
Cc1ncc(CNC2CCN(CCn3c(=O)ccc4ncc(F)cc43)CC2)cc1C#N,0.25,,0.81,18,9.8,69,
